In the RNAGym collection of RNA variant scans (doi:10.1126/science.aae0568):
Variants at the floor of the assay were thinned out.

B1: tRNA (parent)
chain: GUUCCGUUGGCGUAAUGGUAACGCGUCUCCCUCCUAAGGAGAAGACUGCGGGUUCGAGUCCCGUACGGAACG

Variants of: B1
Test: yeast fitness relative to wild type (ratio to wild type); higher = fitter; tRNA-Arg(CCU), competitive growth, 37 C, YPD
How it was run: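 Genotype frequency changes were the basis for Darwinian fitness relative to wild type. The frequencies came from 100-nucleotide paired-end sequencing of gene amplicons from the start population and each end population of pooled yeast strains with tRNA-Arg(CCU) gene variants at the native locus. Competition ran in YPD at 37°C for 24 hours in six replicates, genotypes needed ≥ 100 starting reads, and estimates < 0.5 were set to 0.5.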

| Variant | yeast fitness |
| --- | --- |
| G9A G12U A14U U53A U54C | ≤ 0.5 |
| G10A C60G C61G | 0.528 |
| G10A A42G | 0.656 |
| G10C A36C U47A G48C U54G A65C | ≤ 0.5 |
| G9C C55G C66A | ≤ 0.5 |
| G10A C27U G67C | 0.627 |
| G10A C11A C29A | 0.627 |
| G9A G10A C31G G52A A65C | ≤ 0.5 |
| G10A G18A | ≤ 0.5 |
| G9C A15G C24A C49U | ≤ 0.5 |
| G10A C55U C61A | ≤ 0.5 |
| G10A U53A A65G | ≤ 0.5 |
| G9A C61U | 0.949 |
| G10A A21U C33A G68C | 0.607 |
| G10A U16A C31A G51A | 0.584 |
| G9C A21G G44C U47C A70U | ≤ 0.5 |
| G10A C62U | 0.843 |
| G10C A20U A57U | ≤ 0.5 |
| G9C U54C U59C A69G | ≤ 0.5 |
| G9A U16C A21G A42G | ≤ 0.5 |
| G10A U64C | 0.793 |
| G10A U35A G56A | 0.617 |
| G9A G25C | 0.931 |
| G9U G18A C46A C49G | 0.552 |

| Variant | yeast fitness |
| --- | --- |
| G10A A14U C30U C34A | ≤ 0.5 |
| G10A C24G G56A | ≤ 0.5 |
| G10C A14C C24A C31G | ≤ 0.5 |
| G9C U59A | 0.737 |
| G9C A21G U64A | ≤ 0.5 |
| G9C G44C | 0.65 |
| G10A A15U A36U | ≤ 0.5 |
| G9C A20U C27G A42C C49U A65C | ≤ 0.5 |
| G9C G56C | 0.514 |
| G9C C22A C34A A70G | ≤ 0.5 |
| G10A C66U | 0.635 |
| G9C U47G C49A A69U | ≤ 0.5 |
| G10A A20C G38A G41A U47A | ≤ 0.5 |
| G9C U16G C31A C60A | ≤ 0.5 |
| G9C A45C A65C | ≤ 0.5 |
| G10C A14C | 0.61 |
| G9A U28C A36G | 0.683 |
| G9A U26A | 0.837 |
| G9C C27U U47G G50A | ≤ 0.5 |
| G10C A14C C27A C29G A57C | ≤ 0.5 |
| G10A U16C C29U | 0.599 |
| G9C A21G A42G | ≤ 0.5 |
| G9U C11A C24G C30G | ≤ 0.5 |
| G9C A15C C34G C66A A69C | ≤ 0.5 |

| Variant | yeast fitness |
| --- | --- |
| G9A G44U | 0.766 |
| G9A U13C U19C C34U | 0.549 |
| G9C G48C | 0.695 |
| G10A G68C | 0.768 |
| G9C A14G G44A U53C A70U | ≤ 0.5 |
| G9C A20C U47C C66A | 0.543 |
| G10A A45G | 0.839 |
| G10A U16A A65G | 0.542 |
| G10A A43U C60U | ≤ 0.5 |
| G9C G39C A45C | ≤ 0.5 |
| G9C U32G C33G G50A U53G | ≤ 0.5 |
| G9C C62A | 0.576 |
| G9C C62G | 0.608 |
| G10A C11G A20G C55G | ≤ 0.5 |
| G10A C33U G44C A45G G58A | ≤ 0.5 |
| G9A G51C G52C | ≤ 0.5 |
| G9C C22U U26C G58C G68U | ≤ 0.5 |
| G9A G38C G41C A45G | ≤ 0.5 |
| G10A U19C G48A C49G A69U | 0.594 |
| G9C C30G A57U C60G | 0.533 |
| G10C A37C A42U | ≤ 0.5 |
| G9C C24G C27U U47G U53A | ≤ 0.5 |
| G10C A20G C24U G38C G56C C66U | ≤ 0.5 |
| G10A A36C C62G | ≤ 0.5 |

| Variant | yeast fitness |
| --- | --- |
| G10A U32A G48A | ≤ 0.5 |
| G10A C29U C30G C34A U53C | ≤ 0.5 |
| G9A G39A A45G G50A G63U A69U | ≤ 0.5 |
| G9C A40U A70U | ≤ 0.5 |
| G9A G51C | 0.539 |
| G9A G18A A21C C29U G58C C66G | ≤ 0.5 |
| G10A U28C C60G | ≤ 0.5 |
| G10A A36C A70G | ≤ 0.5 |
| G10A C31U G38C G63A A65G G68C A69G | ≤ 0.5 |
| G9C C29U C49A C61U | ≤ 0.5 |
| G10A U16A A21C | 1 |
| G10A G23C C33G C55G | ≤ 0.5 |
| G9C A14C A69U | ≤ 0.5 |
| G9C A40G A42G A57U C62G C66U | 0.565 |
| G10A C22G C62U | ≤ 0.5 |
| G10A C34G A69U | ≤ 0.5 |
| G10A G12A U53A | ≤ 0.5 |
| G10A C34U | ≤ 0.5 |
| G10A C27U C34G A37U G41C G48A | 0.573 |
| G9C G12C C33U U35A | ≤ 0.5 |
| G10A C31A C61U | ≤ 0.5 |
| G9C G12A U35G | ≤ 0.5 |
| G10A U26G A65U | ≤ 0.5 |
| G9C C24A A45G C46G | 0.597 |

| Variant | yeast fitness |
| --- | --- |
| G9U C11G U32G G56A | ≤ 0.5 |
| G10A G18A A42C C61A | 0.858 |
| G9A U16C A20C C61U | ≤ 0.5 |
| G9C A14C A15U G23A C34A G52C G63C | 0.585 |
| G10A G17A U19A C29U C49G | ≤ 0.5 |
| G10C A42C | 0.71 |
| G10A G17C | 0.549 |
| G10A G17A | 0.556 |
| G9A C55G G56C | ≤ 0.5 |
| G10A A21U C31G | ≤ 0.5 |
| G9C A42C C49G U53A | ≤ 0.5 |
| G9A G10A U28A G39A G48A C61G C66G | ≤ 0.5 |
| G9A G12C C31A C33G A43C A69U A70C | ≤ 0.5 |
| G9C C46G | 0.735 |
| G10C A14U G38C | 0.736 |
| G10A A21C C24A G63A A65C | ≤ 0.5 |
| G10A A20G U35G A37G | ≤ 0.5 |
| G9C A20G U35C A36G | ≤ 0.5 |
| G10A G56A C60U | ≤ 0.5 |
| G9C G38A | 0.624 |
| G10A A45G C55A | ≤ 0.5 |
| G9C A15C U16C C34G C66A A69C | ≤ 0.5 |
| G10A A42C A43C C66A | ≤ 0.5 |
| G10A C34G U64A | ≤ 0.5 |

| Variant | yeast fitness |
| --- | --- |
| G9C A43G | 0.706 |
| G10A U19A A42G U64A | 0.612 |
| G9C G10A G12C G25C G52C | ≤ 0.5 |
| G9C C24U U26G A42U G52U | ≤ 0.5 |
| G9C C27G G44A A57G | 0.691 |
| G10A A15G | 0.782 |
| G10A C11A C29A A45C A69U | ≤ 0.5 |
| G10C A21U G23C G56A C61A A65G | 0.567 |
| G10A A15U G51A A65U | 0.603 |
| G9U A70C | 1.13 |
| G10A C30U C34U A42U A57G | ≤ 0.5 |
| G9C U28A A40C U59C | ≤ 0.5 |
| G9A G51A C60U G67A | 0.588 |
| G10A U35C G56A | ≤ 0.5 |
| G9A G23A G25C U28C A57U A70U | ≤ 0.5 |
| G9A U16A A42C U53C C62A | ≤ 0.5 |
| G10A U19C G41C | 0.532 |
| G10A U13A C24A | 0.582 |
| G10A A20C C61A C62U G63U C66A | 0.646 |
| G10C A15G | 0.786 |
| G10A A14G U26C A36U G52A | ≤ 0.5 |
| G9C C27G C46G A65G | ≤ 0.5 |
| G10C A21C C27A C34A | ≤ 0.5 |
| G10A A15C A37C C62A | 0.636 |

| Variant | yeast fitness |
| --- | --- |
| G10A A15U A36G U47G A65U | ≤ 0.5 |
| G9A G44A C46U A69C | 0.787 |
| G10A A57G G68C | ≤ 0.5 |
| G9A U13A C24A A45C | ≤ 0.5 |
| G10A C24A A43C C61U | ≤ 0.5 |
| G10A C27U G56A C60U | 0.556 |
| G9C A15G C27A C31G G50A | 0.642 |
| G9A G56A A70C | 1.03 |
| G10A A14C G17A C22G C24G C30A | 0.775 |
| G10C A15U C29G C46U G51C C66U | ≤ 0.5 |
| G9C U19C C31A | ≤ 0.5 |
| G9C C27U C34G C60A | ≤ 0.5 |
| G10C A37C A43U | ≤ 0.5 |
| G10A U26A C62U | 0.529 |
| G10A A15C A70U | ≤ 0.5 |
| G9C A21G C34G | ≤ 0.5 |
| G10A C30G A65G | ≤ 0.5 |
| G9C A21G A57C | ≤ 0.5 |
| G9A G52A | 0.687 |
| G9C A15U U16C A36U | ≤ 0.5 |
| G10A U13G C22G C46G | ≤ 0.5 |
| G10A A21C C34U | ≤ 0.5 |
| G9C C24U U26G C62G A70U | ≤ 0.5 |
